The values below come from paper PMC10170627 (RSC Chemical Biology, 2023).

The structures appear in SMILES notation. Starred links: 1 amine or outer side, 2 acyl side, 3 side chain; linkers in the order of their positions; H or OH if unused. Positions of bridges follow the written chain, without caps; N, C: chain ends. Non-standard residues stand in square brackets, D forms with d. Residues, ends and D or L forms follow the SMILES beside them. Chains are numbered I, II in the order given. Actinocin(9to1) = Cc1c2oc3c(C)ccc(C(=O)[*:1])c3nc-2c(C(=O)[*:2])c(N)c1=O; NMeV = CN[C@H](C(=O)O)C(C)C; Sar = CNCC(=O)O

The test system of experiment [1] is NPM1. Kind of experiment: Nucleophosmin. In kind it is cell-based, human. To be noted: A549; 24 h; 5 nM actinomycin D, 5 μM cisplatin, 5 μM compound 1.
Experiment [2] concerns NCI 60-cell line panel. Kind of experiment: NCI 60-cell line panel COMPARE analysis. In kind it is cell-based. To be noted: five-dose data, Standard Agents GI50 library; 48 h.
The target of experiment [3] is E. coli DNA gyrase (Escherichia coli, UniProt P0AES4+P0AES6). Kind of experiment: Inhibition of DNA gyrase activity. In kind it is biochemical. To be noted: positive control.
Experiment [4] concerns E. coli BL21(DE3). Kind of experiment: Bacterial cytological profiling. In kind it is cell-based, Escherichia coli.
Experiment [5] has as its system DU145 spheroids. Kind of experiment: Cytotoxicity in DU145 spheroids. It is filed as cell-based. To be noted: read-out: IC50 (St. dev.) DU145 spheroids; 72 h; triplicate.
Experiment [6] has as its system HEL299. Kind of experiment: Cell cytotoxicity. It is filed as cell-based. To be noted: read-out: IC50 (St. dev.) HEL299; 72 h; triplicate. The method, boiled down: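 Healthy lung fibroblasts were treated with each test compound. IC50 is the average of triplicate measurements, reported with standard deviation. Selectivity index is the HEL299 IC50 divided by the A549 IC50.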

Experiment [7] deals with HL-60. To be noted: read-out: IC50 (St. dev.) HL-60; ref prior work (footnote d); cited from earlier work.
Experiment [8] concerns HeLa parental and XPA knockout cells. Kind of experiment: HeLa parental and XPA knockout cytotoxicity. To be noted: 72 h. It is filed as cell-based.
The test system of experiment [9] is E. coli BL21(DE3). Kind of experiment: Bacteria growth inhibition. It is filed as cell-based, Escherichia coli. To be noted: 0-100 μM, 16 h. In a few lines: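 MIC taken as the lowest test compound concentration at which no bacterial growth was observed.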

Chain of E. coli DNA gyrase (P0AES4 whole entry, one chain of several): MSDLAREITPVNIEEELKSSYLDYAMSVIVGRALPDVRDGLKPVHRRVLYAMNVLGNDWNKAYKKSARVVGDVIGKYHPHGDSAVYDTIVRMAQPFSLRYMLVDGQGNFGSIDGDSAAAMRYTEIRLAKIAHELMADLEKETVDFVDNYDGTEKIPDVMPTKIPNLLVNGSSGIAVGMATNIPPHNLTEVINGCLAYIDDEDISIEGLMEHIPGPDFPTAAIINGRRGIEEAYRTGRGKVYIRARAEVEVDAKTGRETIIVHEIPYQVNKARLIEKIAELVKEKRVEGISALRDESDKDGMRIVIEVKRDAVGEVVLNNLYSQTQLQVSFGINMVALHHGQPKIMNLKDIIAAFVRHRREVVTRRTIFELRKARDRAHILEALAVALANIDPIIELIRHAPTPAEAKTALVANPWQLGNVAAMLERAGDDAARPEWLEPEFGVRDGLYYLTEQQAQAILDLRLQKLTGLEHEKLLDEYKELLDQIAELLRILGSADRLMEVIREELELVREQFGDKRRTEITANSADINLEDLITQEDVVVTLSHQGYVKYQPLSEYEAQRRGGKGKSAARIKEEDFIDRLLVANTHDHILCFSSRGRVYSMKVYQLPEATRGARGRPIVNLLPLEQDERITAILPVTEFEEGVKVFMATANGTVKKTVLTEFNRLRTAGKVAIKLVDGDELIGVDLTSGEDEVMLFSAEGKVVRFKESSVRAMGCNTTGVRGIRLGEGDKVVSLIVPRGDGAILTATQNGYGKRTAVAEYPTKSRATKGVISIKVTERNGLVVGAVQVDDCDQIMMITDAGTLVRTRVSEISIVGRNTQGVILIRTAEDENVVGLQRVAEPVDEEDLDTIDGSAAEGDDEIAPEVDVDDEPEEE

Regarding `Cc1c2oc3c(C)ccc(C(=O)N[C@@H]4C(=O)N[C@H](C(C)C)C(=O)N5CCC[C@H]5C(=O)N(C)CC(=O)N(C)[C@@H](C(C)C)C(=O)O[C@@H]4C)c3nc-2c(C(=O)N[C@@H]2C(=O)N[C@H](C(C)C)C(=O)N3CCC[C@H]3C(=O)N(C)CC(=O)N(C)[C@@H](C(C)C)C(=O)O[C@@H]2C)c(N)c1=O` [Actinomycin D] (I: T[dV]P[Sar][NMeV] / II: T[dV]P[Sar][NMeV]; ester I:1-I:C, II:1-II:C; linker I:N-II:N via Actinocin(9to1)), in [1], the NPM1 distribution phenotype entry is “delocalized NPM1 phenotype”. The “COMPARE correlation (Pearson correlation coefficient) to compound 2” value (shortened to “COMPARE correlation”) in experiment [2] was 0.69.
Regarding `N.N.O=C([O-])C1(C(=O)[O-])CCC1.[Pt+2]` [Carboplatin], the “COMPARE correlation” value in experiment [2] was 0.12.
The same measure, in the same setting: to `CO[C@@H]1[C@H](O)C[C@@H](O[C@@H]2C[C@H](Oc3cc4cc5c(c(O)c4c(O)c3C)C(=O)[C@@H](O[C@H]3C[C@@H](O[C@H]4C[C@@H](O[C@H]6C[C@](C)(O)[C@@H](OC(C)=O)[C@H](C)O6)[C@H](O)[C@@H](C)O4)[C@H](O)[C@@H](C)O3)[C@H]([C@H](OC)C(=O)[C@@H](O)[C@@H](C)O)C5)O[C@H](C)[C@@H]2OC(C)=O)O[C@@H]1C` [Chromomycin A3] belongs 0.85.
As for `O=C(O)c1cn(C2CC2)c2cc(N3CCNCC3)c(F)cc2c1=O` [Ciprofloxacin], the “concentration at which the supercoiled form was lost” value in [3] amounted to 0.75 µM.
In turn, `N.N.[Cl][Pt][Cl]` [Cisplatin] gave an average filament length in experiment [4] (E. coli treated at the MIC, 24 h) of 53 μm. The NPM1 distribution phenotype entry in experiment [1] is “Smaller changes in NPM1 distribution”. Further, the figures for the IC50 in experiment [5], in [6] and in [7] were 5.28 µM, 3.05 µM and 3.1 µM, respectively. In addition, in experiment [8], the “sensitization of XPA knockout versus parental HeLa” value was 4 fold. In addition, the “COMPARE correlation” value in experiment [2] is −0.16. Further, the bacterial growth inhibition result in [9] is listed as “inhibited bacterial growth”.
Regarding `COc1cccc2c1C(=O)c1c(O)c3c(c(O)c1C2=O)C[C@@](O)(C(=O)CO)C[C@@H]3O[C@H]1C[C@H](N)[C@H](O)[C@H](C)O1` [Doxorubicin], the “COMPARE correlation” value in experiment [2] was found to be 0.55.
`COc1cc([C@@H]2c3cc4c(cc3[C@@H](O[C@@H]3O[C@@H]5CO[C@@H](C)O[C@H]5[C@H](O)[C@H]3O)[C@H]3COC(=O)[C@H]23)OCO4)cc(OC)c1O` [Etoposide]: in experiment [2], the “COMPARE correlation” value is on record as 0.39.
For `CC(=O)O[C@H]1C(=O)[C@@]2(C)[C@H]([C@H](OC(=O)c3ccccc3)[C@]3(O)C[C@H](OC(=O)[C@H](O)[C@@H](NC(=O)c4ccccc4)c4ccccc4)C(C)=C1C3(C)C)[C@]1(OC(C)=O)CO[C@@H]1C[C@@H]2O` [Paclitaxel], in [4] (E. coli), the filamentation result is “no filament formation”. Further, the “COMPARE correlation” value in experiment [2] is 0.71. Also, the bacterial growth inhibition result in [9] is “inhibited bacterial growth except for paclitaxel”.
As for `CC[C@]1(O)C[C@@H]2CN(CCc3c([nH]c4ccccc34)[C@@](C(=O)OC)(c3cc4c(cc3OC)N(C)[C@H]3[C@@](O)(C(=O)OC)[C@H](OC(C)=O)[C@]5(CC)C=CCN6CC[C@]43[C@@H]65)C2)C1` [Vinblastine], the “COMPARE correlation” value in experiment [2] was determined as 0.64.
For the molecule `CO[C@H]1/C=C/O[C@@]2(C)Oc3c(C)c(O)c4c(O)c(c(/C=N/N5CCN(C)CC5)c(O)c4c3C2=O)NC(=O)/C(C)=C\C=C\[C@H](C)[C@H](O)[C@@H](C)[C@@H](O)[C@@H](C)[C@H](OC(C)=O)[C@@H]1C` [rifampicin], the bacterial growth inhibition result in experiment [9] is listed as “inhibited bacterial growth”.
The same measure, in the same setting: to `CN(C)[C@@H]1C(O)=C(C(N)=O)C(=O)[C@@]2(O)C(O)=C3C(=O)c4c(O)cccc4[C@@](C)(O)[C@H]3C[C@@H]12` [tetracycline] belongs “inhibited bacterial growth”.

In general, IC50 refers to the point on the concentration scale where inhibition reaches its midpoint.
